According to ChEMBL document CHEMBL4219194, “Diversity-oriented synthesis of pyrazoles derivatives from flavones and isoflavones leads to the discovery of promising reversal agents of fluconazole resistance in Candida albicans” (2018):
Converted amounts (≈) assume the structure as drawn.

Columns and labels:
Assay type in all cases: functional
Candida albicans [1] = assay: Antifungal activity against Candida albicans SC5314 after 48 hrs by broth microdilution method; conditions: SC5314, 48 h
How it was run: (§1)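 MIC80 read by broth microdilution, with fluconazole as the positive antifungal agent. Values are reported in µg/mL as means of three independent experiments. Strains: wild-type SC5314 and DSY654, which lacks the Cdr1 and Cdr2 efflux pumps.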

Candida albicans [2] = assay: Antifungal activity against CDR1 and CDR2 efflux pump deficient Candida albicans DSY654 after 48 hrs by broth microdilution method; conditions: DSY654, 48 h; how it was run: as §1
Candida albicans [3] = assay: Antifungal activity against fluconazole-resistant Candida albicans 28A after 48 hrs by broth microdilution method
How it was run: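 Clinical fluconazole-resistant isolates tested in broth microdilution with the compound alone. The endpoint is MIC80, the lowest concentration giving 80% growth inhibition, in µg/mL.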

Candida albicans [4] = assay: Synergistic antifungal activity against fluconazole-resistant Candida albicans 28A after 48 hrs in presence of fluconazole by broth microdilution checkerboard method
How it was run: (§2)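 Checkerboard dose-response matrix on strain 28A with gradients of fluconazole and the test compound in RPMI 1640, read after 48 h at 35 °C. MIC80 is taken alone and in combination, and FICI is calculated. Synergy is FICI ≤0.5, indifference >0.5-4, and antagonism >4.0.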

Candida albicans [5] = assay: Potentiation of fluconazole-induced antifungal activity against fluconazole-resistant Candida albicans 28A assessed as fluconazole MIC80 after 48 hrs by broth microdilution checkerboard method; how it was run: as §2
Candida albicans [6] = assay: Potentiation of fluconazole-induced antifungal activity against fluconazole-resistant Candida albicans 28A after 48 hrs by broth microdilution checkerboard method; how it was run: as §2

SMILES	MIC80 (Candida albicans [1])	MIC80 (Candida albicans [2])	MIC80 (Candida albicans [3])	MIC80 (Candida albicans [4])	MIC80 (Candida albicans [5])	fractional inhibitory concentration index (FICI) (Candida albicans [6])
COc1ccc(-c2c[nH]nc2-c2ccc(O)cc2O)cc1	> 128 µg/mL	> 128 µg/mL	> 128 µg/mL	> 128 µg/mL	> 128 µg/mL	2
Oc1ccccc1-c1cc(-c2ccccc2)[nH]n1	16 µg/mL (≈ 67.7 µM)	8 µg/mL (≈ 33.9 µM)	64 µg/mL (≈ 271 µM)	16 µg/mL	2 µg/mL	0.266
COc1ccc(C2=CC(c3c(O)cc(OC)cc3OC)=NCCN2)cc1	> 128 µg/mL	16 µg/mL (≈ 45.1 µM)	> 128 µg/mL	> 128 µg/mL	> 128 µg/mL	2
OCCn1cc(-c2ccc(O)cc2)c(-c2ccc(O)cc2O)n1	> 128 µg/mL	> 128 µg/mL	> 128 µg/mL	> 128 µg/mL	> 128 µg/mL	2
COc1ccc(-c2cnn(-c3ccccc3)c2-c2c(O)cc(OC)cc2OC)cc1	> 128 µg/mL	> 128 µg/mL	> 128 µg/mL	> 128 µg/mL	> 128 µg/mL	2
COc1ccc(-c2cn[nH]c2-c2c(O)cc(O)cc2O)cc1	> 128 µg/mL	> 128 µg/mL	> 128 µg/mL	> 128 µg/mL	> 128 µg/mL	2
Oc1ccc(C2=NCCNC(c3ccccc3)=C2)c(O)c1O	> 128 µg/mL	32 µg/mL (≈ 108 µM)	> 128 µg/mL	> 128 µg/mL	> 128 µg/mL	2
Oc1ccccc1C1=NCCNC(c2ccccc2)=C1	> 128 µg/mL	> 128 µg/mL	> 128 µg/mL	> 128 µg/mL	> 128 µg/mL	2
OCCn1cc(-c2ccc(O)cc2)c(-c2ccc(O)c(C3OC(CO)C(O)C(O)C3O)c2O)n1 (stereo not given)	> 128 µg/mL	> 128 µg/mL	> 128 µg/mL	> 128 µg/mL	> 128 µg/mL	2
OCCn1ncc(-c2ccc(O)cc2)c1-c1ccc(O)cc1O	> 128 µg/mL	> 128 µg/mL	> 128 µg/mL	> 128 µg/mL	> 128 µg/mL	2
OCCn1nc(-c2ccccc2)cc1-c1ccccc1O	> 128 µg/mL	8 µg/mL (≈ 28.5 µM)	> 128 µg/mL	> 128 µg/mL	> 128 µg/mL	2
COc1ccc(-c2cn[nH]c2-c2c(O)cc(OC)cc2OC)cc1	> 128 µg/mL	> 128 µg/mL	> 128 µg/mL	> 128 µg/mL	> 128 µg/mL	2
COc1ccc(-c2cnn(CCO)c2-c2ccc(O)cc2O)cc1	> 128 µg/mL	> 128 µg/mL	> 128 µg/mL	> 128 µg/mL	> 128 µg/mL	2
COc1cc(O)c(-c2cc(-c3ccccc3)nn2-c2ccccc2)c(OC)c1	> 128 µg/mL	> 128 µg/mL	> 128 µg/mL	> 128 µg/mL	> 128 µg/mL	2
Oc1cc(O)c(-c2cc(-c3ccccc3)n[nH]2)c(O)c1	> 128 µg/mL	> 128 µg/mL	> 128 µg/mL	8 µg/mL	2 µg/mL	0.078
COc1ccc(-c2cc(-c3ccccc3)[nH]n2)c(O)c1OC	> 128 µg/mL	> 128 µg/mL	> 128 µg/mL	> 128 µg/mL	> 128 µg/mL	2
CCn1cc(-c2ccc(OC)cc2)c(-c2ccc(O)cc2O)n1	> 128 µg/mL	> 128 µg/mL	> 128 µg/mL	> 128 µg/mL	> 128 µg/mL	2
COc1ccc(-n2nc(-c3ccccc3)cc2-c2c(O)cc(OC)c(OC)c2OC)cc1	> 128 µg/mL	4 µg/mL (≈ 9.25 µM)	> 128 µg/mL	> 128 µg/mL	> 128 µg/mL	2
Oc1ccc(-c2cn[nH]c2-c2ccc(O)cc2O)cc1	> 128 µg/mL	> 128 µg/mL	> 128 µg/mL	> 128 µg/mL	> 128 µg/mL	2
OCCn1ncc(-c2ccc(O)cc2)c1-c1ccc(O)c(C2OC(CO)C(O)C(O)C2O)c1O (stereo not given)	> 128 µg/mL	> 128 µg/mL	> 128 µg/mL	> 128 µg/mL	> 128 µg/mL	2
